Measurements published in ChEMBL document CHEMBL1144889 (J Med Chem, 2003).
pEC50, pKi: −log10 of the molar value. Activity calls are given as the source filed them. The rule behind the calls is not given here.

Key:
Progesterone receptor = target: T1, Progesterone receptor (Homo sapiens, UniProt P06401); experiment: Displacement of [3H]progesterone from human Progesterone receptor A; - = low efficacy or functional efficacy <20%
T1 sequence (P06401 whole entry): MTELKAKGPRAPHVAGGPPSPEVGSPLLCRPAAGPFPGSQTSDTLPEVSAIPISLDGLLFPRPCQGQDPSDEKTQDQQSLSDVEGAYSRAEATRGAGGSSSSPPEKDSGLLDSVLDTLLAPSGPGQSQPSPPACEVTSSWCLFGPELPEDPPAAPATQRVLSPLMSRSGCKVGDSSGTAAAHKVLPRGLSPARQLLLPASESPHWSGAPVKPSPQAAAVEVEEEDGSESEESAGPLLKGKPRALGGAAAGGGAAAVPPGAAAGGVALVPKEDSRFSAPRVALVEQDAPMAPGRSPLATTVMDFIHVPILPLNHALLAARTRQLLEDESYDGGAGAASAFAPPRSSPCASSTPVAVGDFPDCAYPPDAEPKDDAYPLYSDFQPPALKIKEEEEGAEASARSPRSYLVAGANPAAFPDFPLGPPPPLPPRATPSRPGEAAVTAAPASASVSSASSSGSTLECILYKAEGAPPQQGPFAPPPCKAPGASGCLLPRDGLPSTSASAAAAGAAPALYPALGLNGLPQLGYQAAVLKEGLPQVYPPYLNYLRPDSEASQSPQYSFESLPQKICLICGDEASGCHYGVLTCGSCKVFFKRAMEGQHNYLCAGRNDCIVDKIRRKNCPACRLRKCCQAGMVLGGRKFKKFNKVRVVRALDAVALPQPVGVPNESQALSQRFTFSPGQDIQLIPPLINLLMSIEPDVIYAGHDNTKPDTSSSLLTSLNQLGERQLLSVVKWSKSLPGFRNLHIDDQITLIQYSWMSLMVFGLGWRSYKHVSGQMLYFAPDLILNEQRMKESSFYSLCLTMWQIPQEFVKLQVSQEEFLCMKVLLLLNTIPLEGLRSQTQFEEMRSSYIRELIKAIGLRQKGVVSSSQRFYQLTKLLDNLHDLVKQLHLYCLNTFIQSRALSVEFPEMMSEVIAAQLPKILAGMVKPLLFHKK
Outline: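 Human PR-A expressed from baculovirus in Sf21 cells, cytosol about 40 µg protein. Incubated with about 0.8 nM [3H]progesterone overnight at 4 °C in Tris/EDTA/glycerol/DTT/molybdate buffer, pH 7.6. Nonspecific binding taken with 1 µM unlabeled progesterone. Hydroxyapatite capture, scintillation counting. IC50 from Hill analysis, Ki from Cheng-Prusoff.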

Glucocorticoid receptor [1] = target: T2, Glucocorticoid receptor (Homo sapiens, UniProt P04150); experiment: Transcriptional repression in HepG2 cells expressing human glucocorticoid receptor; - = low efficacy or a functional efficacy <20%; assay type: cell-based
T2 sequence (P04150 whole entry): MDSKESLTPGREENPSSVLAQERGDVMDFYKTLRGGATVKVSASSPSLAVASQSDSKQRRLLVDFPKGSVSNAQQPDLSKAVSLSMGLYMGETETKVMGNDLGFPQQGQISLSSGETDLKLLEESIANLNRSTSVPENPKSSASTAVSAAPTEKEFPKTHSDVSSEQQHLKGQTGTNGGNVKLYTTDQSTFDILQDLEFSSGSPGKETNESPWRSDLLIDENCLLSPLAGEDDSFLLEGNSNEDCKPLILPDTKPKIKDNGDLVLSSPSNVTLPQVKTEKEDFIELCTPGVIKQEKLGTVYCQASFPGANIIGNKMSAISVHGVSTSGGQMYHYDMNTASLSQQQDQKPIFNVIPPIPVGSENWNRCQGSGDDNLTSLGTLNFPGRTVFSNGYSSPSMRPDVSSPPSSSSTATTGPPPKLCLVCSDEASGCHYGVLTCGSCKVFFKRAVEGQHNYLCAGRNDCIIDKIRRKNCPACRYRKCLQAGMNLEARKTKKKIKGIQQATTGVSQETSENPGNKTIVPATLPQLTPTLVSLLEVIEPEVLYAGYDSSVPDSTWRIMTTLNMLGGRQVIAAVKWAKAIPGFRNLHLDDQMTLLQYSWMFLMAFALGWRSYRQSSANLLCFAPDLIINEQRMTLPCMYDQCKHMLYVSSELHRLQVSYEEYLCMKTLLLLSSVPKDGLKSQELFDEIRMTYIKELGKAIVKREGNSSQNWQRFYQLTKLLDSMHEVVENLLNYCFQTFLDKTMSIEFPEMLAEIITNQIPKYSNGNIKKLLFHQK
Outline: (§1)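 Cotransfection in HepG2 cells with a luciferase reporter under an E-selectin promoter carrying one NFκB and one AP-1 site. Readout is repression of transcription. Seven-point half-log concentration-response curves. EC50 taken at half-maximal response. Efficacy expressed as % of the dexamethasone maximum. Mean of two experiments in triplicate, single run, or ≥3 experiments.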

Glucocorticoid receptor [2] = target: T2, Glucocorticoid receptor; experiment: Transcriptional activation in CV-1 cells expressing human glucocorticoid receptor; - = low efficacy or a functional efficacy <5%; assay type: cell-based
Outline: (§2)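 Cotransfection of an hGR receptor plasmid with a luciferase reporter driven by the MMTV promoter (four GREs) in CV-1 cells. Seven-point half-log concentration-response curves. EC50 taken as half-maximal response. Efficacy expressed as % of the dexamethasone maximum. Mean of two experiments in triplicate, single triplicate run, or ≥3 experiments in triplicate.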

[3] = target: T3, Glucocorticoid receptor (Homo sapiens) (UniProt P04150); experiment: Transcriptional activation in CV-1 cells expressing human glucocorticoid receptor compared to Dexamethasone; assay type: functional, cell-based
T3 sequence (whole entry): T2 sequence (P04150 whole entry)
Outline: (§3)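 GRE activation co-transfection in CV-1 cells: hGR receptor plasmid plus a luciferase reporter driven by part of the MMTV promoter (four GRE sites, no known AP-1 or NFκB affinity). Full seven-point, half-log concentration-response curves run in triplicate. EC50 is the concentration at half-maximal response; efficacy is given as % of the dexamethasone maximal response.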

Glucocorticoid receptor [4] = target: T2, Glucocorticoid receptor; experiment: Transcriptional repression in HepG2 cells expressing human glucocorticoid receptor; assay type: functional, cell-based
Glucocorticoid receptor [5] = target: T2, Glucocorticoid receptor; experiment: Binding affinity towards human glucocorticoid receptor (GR) was determined using [3H]dexamethasone as radioligand in […] cells; assay type: cell-based
Glucocorticoid receptor [6] = target: T2, Glucocorticoid receptor; experiment: Transcriptional activation in CV-1 cells expressing human glucocorticoid receptor; - = low efficacy or a functional efficacy <20%; assay type: cell-based; outline: as §2
[7] = target: T3, Glucocorticoid receptor (Homo sapiens); experiment: Transcriptional activation in CV-1 cells expressing human glucocorticoid receptor compared to Dexamethasone; - = low efficacy or a functional efficacy <20%; assay type: cell-based; outline: as §3
[8] = target: T3, Glucocorticoid receptor (Homo sapiens); experiment: Transcriptional repression in HepG2 cells expressing human glucocorticoid receptor compared to Dexamethasone; - = low efficacy or a functional efficacy <20%; assay type: cell-based
Outline: (§4)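 Repression co-transfection in HepG2 cells: luciferase reporter under an E-selectin promoter carrying one NFκB and one AP-1 binding site. Full seven-point, half-log concentration-response curves run in triplicate. EC50 is the concentration at half-maximal response; maximal efficacy is given as % of the dexamethasone maximal response.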

[9] = target: T3, Glucocorticoid receptor (Homo sapiens); experiment: Transcriptional activation in CV-1 cells expressing human glucocorticoid receptor compared to Dexamethasone; - = low efficacy or a functional efficacy <5%; assay type: cell-based; outline: as §3
Glucocorticoid receptor [10] = target: T2, Glucocorticoid receptor; experiment: Transcriptional repression in HepG2 cells expressing human glucocorticoid receptor; - = low efficacy or a functional efficacy <5%; assay type: cell-based; outline: as §1
[11] = target: T3, Glucocorticoid receptor (Homo sapiens); experiment: Transcriptional repression in HepG2 cells expressing human glucocorticoid receptor compared to Dexamethasone; - = low efficacy or a functional efficacy <5%; assay type: cell-based; outline: as §4

| SMILES | EC50 (Glucocorticoid receptor [1]) | EC50 (Glucocorticoid receptor [2]) | Efficacy [3] [%] | pKi (Glucocorticoid receptor [5]) | EC50 (Glucocorticoid receptor [6]) | other results |
| --- | --- | --- | --- | --- | --- | --- |
| C=CCC1Oc2ccc(OCC)c(OC)c2-c2ccc3c(c21)C(C)=CC(C)(C)N3 (configuration not stated) | Not Active | – | – | – | – | Ki (Progesterone receptor): Not Active |
| C=CCC1Oc2cccc(CN)c2-c2ccc3c(c21)C(C)=CC(C)(C)N3 (configuration not stated) | – | Not Active | 7 | 6.85 | – | pEC50 (Glucocorticoid receptor [4]): 6.33 |
| C=CCC1Oc2cccc(OCC3CC3)c2-c2ccc3c(c21)C(C)=CC(C)(C)N3 (configuration not stated) | Not Active | – | – | 5.68 | Not Active | Efficacy [7]: inactive; Efficacy [8]: inactive |
| C=CCC1Oc2cccc(OCC)c2-c2ccc3c(c21)C(C)=CC(C)(C)N3 (configuration not stated) | Not Active | – | 0 | 7.19 | Not Active | – |
| C=CCC1Oc2cccc(COC)c2-c2ccc3c(c21)C(C)=CC(C)(C)N3 (configuration not stated) | – | Not Active | 5 | – | – | pEC50 (Glucocorticoid receptor [4]): 6.52 |
| C=CCOc1cccc2c1-c1ccc3c(c1C(CC=C)O2)C(C)=CC(C)(C)N3 (configuration not stated) | Not Active | – | 0 | 7.06 | Not Active | – |
| C=CCC1Oc2cccc(OCc3ccccc3)c2-c2ccc3c(c21)C(C)=CC(C)(C)N3 (configuration not stated) | Not Active | – | – | 5.22 | Not Active | Efficacy [7]: inactive; Efficacy [8]: inactive |
| C=CCC1Oc2cccc(C(=O)OC)c2-c2ccc3c(c21)C(C)=CC(C)(C)N3 (configuration not stated) | – | Not Active | – | 6.40 | – | Efficacy [9]: inactive; EC50 (Glucocorticoid receptor [10]): Not Active; Efficacy [11]: inactive |
